Assay results from ChEMBL document CHEMBL4321831, “Vaccine Adjuvants Derivatized from Momordica Saponins I and II” (J Med Chem, 2019).
Active and inactive are the calls of the source. The calls are words filed in the database; no cut-off is given here.

How the values were obtained:
[1] = tested on: Mus musculus; test: Immuno-adjuvant activity in OVA-immunized BALB/c mouse assessed as potentiation of antibody response to OVA by measuring increase in serum anti-OVA IgG1 activity at 100 ug, sc administered immediately and on day 14, 28 and measured at week 2 to 4 by ELISA; type: functional, organism-based
Summary of the method: (§1)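 Female BALB/c mice (8–10 weeks, six per group) got sc OVA (20 μg) plus adjuvant (100 μg) on days 0, 14 and 28. Tail-vein serum was taken before each dose and 2 weeks after the last. ELISA plates were coated with OVA (0.1 μg/mL) in borate-buffered saline, pH 8.2. Serial 2-fold serum dilutions were run in duplicate, detected with HRP anti-mouse IgG/IgG1/IgG2a and o-phenylenediamine, and read at 490 nm.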

[2] = tested on: Mus musculus; test: Immuno-adjuvant activity in OVA-immunized BALB/c mouse assessed as potentiation of antibody response to OVA by measuring ratio of serum anti-OVA IgG2a to serum anti-OVA IG1 level at 100 ug, sc administered immediately and on day 14, 28 and measured at week 6 by ELISA; type: functional
[3] = tested on: Mus musculus; test: Immuno-adjuvant activity in recombinant Porphyromonas gingivalis HagB-immunized BALB/c mouse assessed as potentiation of antibody response to rHagB by measuring increase in serum anti-rHagB IgG1 activity at 100 ug, sc administered immediately and on day 14, 28 and measured at week 2 to 4 by ELISA; type: functional, organism-based
[4] = tested on: Mus musculus; test: Immuno-adjuvant activity in OVA-immunized BALB/c mouse assessed as potentiation of antibody response to OVA by measuring increase in serum anti-OVA IgG2a activity at 100 ug, sc administered immediately and on day 14, 28 and measured at week 4 to 6 by ELISA; type: functional, organism-based; summary of the method: as §1
[5] = tested on: Mus musculus; test: Immuno-adjuvant activity in recombinant Porphyromonas gingivalis HagB-immunized BALB/c mouse assessed as potentiation of antibody response to rHagB by measuring increase in serum anti-rHagB IgG activity at 100 ug, sc administered immediately and on day 14, 28 and measured at week 2 to 4 by ELISA; type: functional, organism-based
[6] = tested on: Mus musculus; test: Immuno-adjuvant activity in OVA-immunized BALB/c mouse assessed as potentiation of antibody response to OVA by measuring serum anti-OVA IgG1 level at 100 ug, sc administered immediately and on day 14, 28 and measured at week 6 by ELISA (reference value: 113 +/- 37 ug/ml); type: functional; summary of the method: as §1
[7] = tested on: Mus musculus; test: Immuno-adjuvant activity in recombinant Porphyromonas gingivalis HagB-immunized BALB/c mouse assessed as potentiation of antibody response to rHagB by measuring serum anti-rHagB IgG1 activity at 100 ug, sc administered immediately and on day 14, 28 and measured at week 6 by ELISA; type: functional, organism-based
[8] = tested on: Mus musculus; test: Immuno-adjuvant activity in OVA-immunized BALB/c mouse assessed as potentiation of antibody response to OVA by measuring serum anti-OVA IgG2a level at 100 ug, sc administered immediately and on day 14, 28 and measured at week 6 by ELISA (reference value: 0.1 ug/ml); type: functional; summary of the method: as §1
[9] = tested on: Mus musculus; test: Immuno-adjuvant activity in OVA-immunized BALB/c mouse assessed as potentiation of antibody response to OVA by measuring increase in serum anti-OVA IgG activity at 100 ug, sc administered immediately and on day 14, 28 and measured at week 2 to 6 by ELISA; type: functional, organism-based; summary of the method: as §1
[10] = Toxicity in OVA-immunized BALB/c mouse assessed as changes in body weight at 100 ug, sc administered immediately and on day 14, 28 and measured at week 6; type: organism-based; details: in vivo
Summary of the method: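 Female BALB/c mice (8–10 weeks, six per group) received sc OVA (20 μg) with adjuvant (100 μg) on days 0, 14 and 28. Body weight was recorded before each immunization and 2 weeks after the final one.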

[11] = tested on: Mus musculus; test: Immuno-adjuvant activity in recombinant Porphyromonas gingivalis HagB-immunized BALB/c mouse assessed as potentiation of antibody response to rHagB by measuring increase in serum anti-rHagB IgG activity at 100 ug, sc administered immediately and on day 14, 28 and measured at week 6 by ELISA; type: functional, organism-based
[12] = tested on: Mus musculus; test: Immuno-adjuvant activity in OVA-immunized BALB/c mouse assessed as potentiation of antibody response to OVA by measuring serum anti-OVA IgG2a activity at 100 ug, sc administered immediately and on day 14, 28 and measured at week 2 by ELISA; type: functional, organism-based; summary of the method: as §1
[13] = tested on: Mus musculus; test: Immuno-adjuvant activity in OVA-immunized BALB/c mouse assessed as potentiation of antibody response to OVA by measuring increase in serum anti-OVA IgG activity at 100 ug, sc administered immediately and on day 14, 28 and measured at week 2 to 4 by ELISA; type: functional, organism-based; summary of the method: as §1
[14] = tested on: Mus musculus; test: Immuno-adjuvant activity in OVA-immunized BALB/c mouse assessed as potentiation of antibody response to OVA by measuring serum anti-OVA IgG activity at 100 ug, sc administered immediately and on day 14, 28 and measured at week 6 by ELISA; type: functional, organism-based; summary of the method: as §1
[15] = Acute toxicity in BALB/c mouse assessed as mouse survival at 100 to 200 ug, sc measured after 5 days; type: organism-based; details: in vivo
Summary of the method: (§2)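 Female BALB/c mice, 10 weeks old, 5 per group, given a single subcutaneous injection in the neck of adjuvant in 0.1 mL PBS at doses from 100 to 5000 μg, with untreated controls. Survival was counted 5 days after injection. Surviving mice were checked through day 7 for fur condition, behaviour, lethargy and lesion formation.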

[16] = tested on: Mus musculus; test: Immuno-adjuvant activity in OVA-immunized BALB/c mouse assessed as potentiation of antibody response to OVA by measuring increase in serum anti-OVA IgG1 activity at 100 ug, sc administered immediately and on day 14, 28 and measured at week 6 by ELISA; type: functional, organism-based; summary of the method: as §1
[17] = tested on: Mus musculus; test: Immuno-adjuvant activity in recombinant Porphyromonas gingivalis HagB-immunized BALB/c mouse assessed as potentiation of antibody response to rHagB by measuring increase in serum anti-rHagB IgG2a activity at 100 ug, sc administered immediately and on day 14, 28 and measured at week 2 to 4 by ELISA; type: functional, organism-based
[18] = tested on: Mus musculus; test: Immuno-adjuvant activity in OVA-immunized BALB/c mouse assessed as potentiation of antibody response to OVA by measuring increase in serum anti-OVA IgG activity at 100 ug, sc administered immediately and on day 14, 28 and measured at week 4 to 6 by ELISA; type: functional, organism-based; summary of the method: as §1
[19] = tested on: Mus musculus; test: Immuno-adjuvant activity in recombinant Porphyromonas gingivalis HagB-immunized BALB/c mouse assessed as potentiation of antibody response to rHagB by measuring serum anti-rHagB IgG2a activity at 100 ug, sc administered immediately and on day 14, 28 and measured at week 6 by ELISA; type: functional, organism-based
[20] = tested on: Mus musculus; test: Immuno-adjuvant activity in recombinant Porphyromonas gingivalis HagB-immunized BALB/c mouse assessed as potentiation of antibody response to rHagB by measuring increase in serum anti-rHagB IgG2a activity at 100 ug, sc administered immediately and on day 14, 28 and measured at week 2 to 6 by ELISA; type: functional, organism-based
[21] = Acute toxicity in BALB/c mouse assessed as lesion formation at 100 to 2000 ug, sc measured at day 7 post injection; type: organism-based; details: in vivo; summary of the method: as §2
[22] = Acute toxicity in BALB/c mouse assessed as normal animal behaviour with healthy fur at 100 to 2000 ug, sc measured at day 5 post injection; type: organism-based; details: in vivo; summary of the method: as §2
[23] = Acute toxicity in BALB/c mouse assessed as mouse survival at 100 to 2000 ug, sc measured after 5 days; type: organism-based; details: in vivo; summary of the method: as §2
[24] = Acute toxicity in BALB/c mouse assessed as lethargy at 100 to 2000 ug, sc measured at day 7 post injection; type: organism-based; details: in vivo; summary of the method: as §2
[25] = Acute toxicity in BALB/c mouse assessed as mouse survival at 5000 ug, sc measured after 5 days; type: organism-based; details: in vivo; summary of the method: as §2

Row | SMILES | Activity [1] | Ratio [2] | Activity [3] | Activity [4] | Activity [5] | Activity [6] [µg/mL] | Activity [7] | Activity [8] [µg/mL] | Activity [9] | Activity [10] | Activity [11] | Activity [12] | Activity [16] | other results
1 | C[C@@H]1O[C@@H](O[C@H]2[C@H](O)[C@@H](C(=O)O)O[C@@H](O[C@H]3CC[C@]4(C)[C@H]5CC=C6[C@H]7CC(C)(C)CC[C@]7(C(=O)O[C@@H]7O[C@H](C)[C@H](O)[C@H](O)[C@H]7O[C@@H]7O[C@@H](C)[C@H](O[C@@H]8OC[C@@H](O)[C@H](O)[C@H]8O)[C@@H](O[C@@H]8O[C@H](CO)[C@@H](O)[C@H](O[C@@H]9OC[C@@H](O)[C@H](O)[C@H]9O)[C@H]8O)[C@H]7O)CC[C@@]6(C)[C@]5(C)CC[C@H]4[C@]3(C)C=O)[C@@H]2O[C@@H]2O[C@H](CO)[C@H](O)[C@H](O)[C@H]2O)[C@H](O)[C@H](O)[C@H]1O | Active | <0.001 | Active | inactive | Active | 233 | inactive | 0.2 | inactive | Non-Toxic | inactive | inactive |  | 
2 | C[C@@H]1O[C@@H](O[C@H]2[C@H](O)[C@@H](C(=O)O)O[C@@H](O[C@H]3CC[C@]4(C)[C@H]5CC=C6[C@H]7CC(C)(C)CC[C@]7(C(=O)O[C@@H]7O[C@H](C)[C@H](O)[C@H](O)[C@H]7O[C@@H]7O[C@@H](C)[C@H](O[C@@H]8OC[C@@H](O)[C@H](O)[C@H]8O)[C@@H](O[C@@H]8O[C@H](CO)[C@@H](O)[C@H](O[C@@H]9OC[C@@H](O)[C@H](O)[C@H]9O)[C@H]8O)[C@H]7O)[C@H](O)C[C@@]6(C)[C@]5(C)CC[C@H]4[C@]3(C)C=O)[C@@H]2O[C@@H]2O[C@H](CO)[C@H](O)[C@H](O)[C@H]2O)[C@H](O)[C@H](O)[C@H]1O | Active | <0.001 | Active | inactive | Active | 262 | inactive | 0.1 |  | Non-Toxic | inactive | inactive |  | Activity [13]: Active; Activity [14]: inactive
3 | CC1(C)CC[C@]2(C(=O)O[C@@H]3O[C@H](CO)[C@@H](O)[C@H](O[C@@H]4O[C@H](CO)[C@@H](O)[C@H](O[C@@H]5O[C@H](CO)[C@@H](O)[C@H](O[C@@H]6O[C@H](CO)[C@@H](O)[C@H](O[C@@H]7O[C@H](CO)[C@@H](O)[C@H](O)[C@H]7O)[C@H]6O)[C@H]5O)[C@H]4O)[C@H]3O)[C@H](O)C[C@]3(C)C(=CC[C@@H]4[C@@]5(C)CC[C@H](O[C@@H]6O[C@H](CO)[C@@H](O)[C@H](O[C@@H]7O[C@H](CO)[C@@H](O)[C@H](O[C@@H]8O[C@H](CO)[C@@H](O)[C@H](O)[C@H]8O)[C@H]7O)[C@H]6O)[C@@](C)(C=O)[C@@H]5CC[C@]43C)[C@H]2C1 |  |  |  |  |  |  |  |  |  |  |  |  |  | survival at 120 h [15]: 0%
4 | CCCCCCCCCCCCNC(=O)[C@H]1O[C@@H](O[C@H]2CC[C@]3(C)[C@H]4CC=C5[C@H]6CC(C)(C)CC[C@]6(C(=O)O[C@@H]6O[C@H](C)[C@H](O)[C@H](O)[C@H]6O[C@@H]6O[C@@H](C)[C@H](O[C@@H]7OC[C@@H](O)[C@H](O)[C@H]7O)[C@@H](O[C@@H]7O[C@H](CO)[C@@H](O)[C@H](O[C@@H]8OC[C@@H](O)[C@H](O)[C@H]8O)[C@H]7O)[C@H]6O)[C@H](O)C[C@@]5(C)[C@]4(C)CC[C@H]3[C@]2(C)C=O)[C@H](O[C@@H]2O[C@H](CO)[C@H](O)[C@H](O)[C@H]2O)[C@@H](O[C@@H]2O[C@@H](C)[C@H](O)[C@@H](O)[C@H]2O)[C@@H]1O | Active | <0.001 | Active | inactive | Active | 869 | inactive | 1 |  | Non-Toxic | inactive | inactive | Active | Activity [17]: Active; Activity [18]: Active; Activity [19]: inactive
5 | CCCCCCCCCCCCNC(=O)[C@H]1O[C@@H](O[C@H]2CC[C@]3(C)[C@H]4CC=C5[C@H]6CC(C)(C)CC[C@]6(C(=O)O[C@@H]6O[C@H](C)[C@H](O)[C@H](O)[C@H]6O[C@@H]6O[C@@H](C)[C@H](O[C@@H]7OC[C@@H](O)[C@H](O)[C@H]7O)[C@@H](O[C@@H]7O[C@H](CO)[C@@H](O)[C@H](O[C@@H]8OC[C@@H](O)[C@H](O)[C@H]8O)[C@H]7O)[C@H]6O)CC[C@@]5(C)[C@]4(C)CC[C@H]3[C@]2(C)C=O)[C@H](O[C@@H]2O[C@H](CO)[C@H](O)[C@H](O)[C@H]2O)[C@@H](O[C@@H]2O[C@@H](C)[C@H](O)[C@@H](O)[C@H]2O)[C@@H]1O | Active | 0.312 | Active | Active | Active | 713 | inactive | 208 | Active | Non-Toxic | Active | inactive | Active | Activity [20]: Active; Activity [21]: Non-Toxic; Activity [22]: Non-Toxic; survival at 120 h [23]: 100%; Activity [24]: Non-Toxic; survival at 120 h [25]: 0%
